Entries after “also recorded” stand apart in the source; their conditions may differ. Where two headings read alike, the source gives them in different places.
Legend:
[1] = test system: T790M/L858R double mutant over wild-type EGFR; conditions: cited from earlier work
A549 cells [2] = test: Acridine orange; format: cell-based, human; conditions: A549, AO single staining
A549 cells [3] = test: Cell cycle distribution by flow cytometry; format: cell-based, human
A549 cells [4] = test: Annexin V-FITC/PI apoptosis assay by flow cytometry; format: cell-based, human; conditions: A549, 2.5 μM, 48 h; untreated control 12.18%
In short: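 A549 cells seeded at 1 × 10^6 cells/well in RPMI 1640 and exposed to test compound for 48 h. Cells stained with Annexin V-FITC and propidium iodide for 30 min at 4 °C in the dark, then analysed by flow cytometry to give quadrant populations.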

A549 cells [5] = test: cells; format: cell-based, human; conditions: read-out: Anti-proliferative activity IC50, A549
MCF-7 cells = test: MTT anti-proliferative assay, MCF-7; format: cell-based, human; conditions: read-out: Anti-proliferative activity IC50, MCF-7
HepG2 cells = test: MTT anti-proliferative assay, HepG2; format: cell-based, human; conditions: read-out: Anti-proliferative activity IC50, HepG2
H1975 cells = format: cell-based, human; conditions: for IC50: read-out: Anti-proliferative activity IC50, H1975, 72 h; for IC50 / inhibitory activity against H1975 cells (in words): H1975, MTT

Row | Compound | IC50 (A549 cells [5]; A549, MTT, 72 h) [µM] | IC50 (MCF-7 cells; MCF-7, MTT, 72 h) [µM] | IC50 (HepG2 cells; HepG2, MTT, 72 h) [µM] | IC50 (H1975 cells) [µM] | inhibitory activity against H1975 cells (in words) (H1975 cells) | other results
1 | C=CC(=O)Nc1cc(Nc2nccc(-c3cn(C)c4ccccc34)n2)c(OC)cc1N(C)CCN(C)C [AZD9291] | – | – | – | – | – | selectivity for the T790M/L858R double mutant over wild-type EGFR [1]: 200 fold
2 | O=C(N/N=C/c1cnc(N2CCCC2)nc1)Nc1cc2c(Nc3ccc(F)c(Cl)c3)ncnc2cc1O[C@H]1CCOC1 [Compound 14, (S,E)-N-(4-((3-chloro-4-fluorophenyl)amino)-7-((tetrahydrofuran-3-yl)oxy)quinazolin-6-yl)-2-((2-(pyrrolidin-1-yl)pyrimidin-5-yl)methylene)hydrazine-1-carboxamide] | – | – | – | – | – | induction of A549 cell apoptosis by AO staining (in words) (A549 cells [2]): can induce A549 cell apoptosis; cell cycle arrest phase (in words) (A549 cells [3]; A549): S phase arrest; also recorded: arrested the cell cycle at the S phase; proportion of cells in S phase (A549 cells [3]; A549, 2.5 μM): 50.68%; proportion of cells in G0/G1 phase (A549 cells [3]; A549, 2.5 μM, control 26.57%): 23.62%; proportion of cells in G2/M phase (A549 cells [3]; A549, 2.5 μM, control 29.4%): 25.7%; G0/G1 (%) (A549 cells [3]; A549, 25 μM, 48 h, DMSO 26.57): 23.62%; G2/M (%) (A549 cells [3]; A549, 25 μM, 48 h, DMSO 29.40): 25.70%; S (%) (A549 cells [3]; A549, 25 μM, 48 h, DMSO 44.03): 50.68%; apoptotic cells (early + late) (A549 cells [4]): 34.9%; IC50 (A549 cells [5]; Homo sapiens, A549, 72 h): 5.9 ± 0.25 µM; IC50 (MCF-7 cells; Homo sapiens, MCF7, 72 h): 2.37 ± 0.34 µM; IC50 (HepG2 cells; Homo sapiens, HepG2, 72 h): 4.63 ± 0.36 µM; selectivity for H1975 cells (in words) (H1975 cells; versus HepG2, A549, MCF-7): slight selectivity
3 | COc1cc2ncnc(Nc3ccc(F)c(Cl)c3)c2cc1NC(=O)N/N=C/c1ccc(OCCCN2CCOCC2)cc1 [Compound 47, (E)-N-(4-((3-chloro-4-fluoropheny)amino)-7-methoxyquinazolin-6-yl)-2-(4-(3-morpholinopropoxy)benzylidene)hydrazine-1-carboxamide] | 34.8 ± 1.26 | 27.5 ± 1.29 | 28.4 ± 1.78 | 41.2 ± 2.07 | – | –
4 | (E)-N-(4-((3-chloro-4-fluoropheny)amino)-7-methoxyquinazolin-6-yl)-2-(4-(2-(pyrrolidin-1-yl)ethoxy)benzylid ene)hydrazine-1-carboxamide [Compound 33] | 36.4 ± 2.78 | 44.2 ± 3.75 | 46.7 ± 4.46 | 49.3 ± 4.68 | – | –
5 | (E)-N-(4-((3-chloro-4-fluoropheny)amino)-7-methoxyquinazolin-6-yl)-2-(4-(3-(4-methylpiperazin-1-yl)propoxy) benzylidene)hydrazine-1-carboxamide [Compound 48] | 2.96 ± 0.36 | 12.2 ± 0.89 | 14.5 ± 1.27 | 10.2 ± 1.26 | moderate inhibitory activity | –
6 | (E)-N-(4-((3-chloro-4-fluoropheny)amino)-7-methoxyquinazolin-6-yl)-2-(4-(3-(dimethylamino)propoxy)benzyl idene)hydrazine-1-carboxamide [Compound 43] | 43.1 ± 3.34 | > 100 | > 100 | > 100 | – | –
7 | (E)-N-(4-((3-chloro-4-fluoropheny)amino)-7-methoxyquinazolin-6-yl)-2-(4-(3-(pyrrolidin-1-yl)propoxy)benzyli dene)hydrazine-1-carboxamide [Compound 45] | 23.2 ± 1.47 | 16.9 ± 1.34 | 24.5 ± 1.27 | 38.2 ± 1.23 | – | –
8 | (S,E)-N-(4-((3-chloro-4-fluoropheny)amino)-7-((tetrahydrofuran-3-yl)oxy)quinazolin-6-yl)-2-(4-(2-(4-methylpi perazin-1-yl)ethoxy)benzylidene)hydrazine-1-carboxamide [Compound 42] | 2.52 ± 0.54 | 10.8 ± 0.68 | 13.4 ± 0.54 | 11.2 ± 1.34 | moderate inhibitory activity | –
9 | (S,E)-N-(4-((3-chloro-4-fluoropheny)amino)-7-((tetrahydrofuran-3-yl)oxy)quinazolin-6-yl)-2-(4-(2-(diethylamin o)ethoxy)benzylidene)hydrazine-1-carboxamide [Compound 38] | 3.01 ± 0.54 | 1.99 ± 0.68 | 1.91 ± 0.34 | > 100 | poorer cellular activity | –
10 | (S,E)-N-(4-((3-chloro-4-fluorophenyl)amino)-7-((tetrahydrofuran-3-yl)oxy)quinazolin-6-yl)-2-(4-(3-(diethylamin o)propoxy)benzylidene)hydrazine-1-carboxamide [Compound 49] | 9.48 ± 0.86 | 6.21 ± 0.68 | 5.04 ± 0.64 | 32.8 ± 1.27 | poorer cellular activity | –

Reference: paper PMC6282443 (Journal of Enzyme Inhibition and Medicinal Chemistry, 2018)
